{"source": "ChEMBL document CHEMBL1126866", "about": "“TSAO analogues. 3. Synthesis and anti-HIV-1 activity of 2',5'-bis-O-(tert-butyldimethylsilyl)-beta-D-ribofuranosyl 3'-spiro-5''-(4''-amino-1'',2''-oxathiole 2'',2''-dioxide) purine and purine-modified nucleosides” (J Med Chem, 1993)", "key": {"[1]": {"test_system": "Human immunodeficiency virus 2", "experiment": "Effective concentration required to inhibit HIV-2 induced cytopathicity in MT-4 cells", "assay_type": "functional, organism-based", "settings": "Human immunodeficiency virus 2, MT4"}, "MT4": {"test_system": "MT4", "experiment": "Cytotoxic concentration required to inhibit the viability of MT-4 cells", "assay_type": "functional", "settings": "Homo sapiens", "how_it_was_run": "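Mock-infected MT-4 cells (5×10^5 cells/mL) were cultured with serial dilutions of test compound for 5 days. Viable cells were counted by trypan blue staining. CC50 = concentration reducing the number of viable mock-infected MT-4 cells by 50%.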"}, "[2]": {"experiment": "Effective concentration required to inhibit HIV-1 induced cytopathicity in MT-4 cells", "assay_type": "functional, cell-based", "settings": "Human immunodeficiency virus 1, MT4", "how_it_was_run": "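MT-4 cells (5×10^5 cells/mL) were infected with HIV-1 at 100 CCID50 per mL of cell suspension and incubated with serial compound dilutions for 5 days. Viable cells were counted by trypan blue staining. EC50 = concentration reducing virus-induced loss of viable MT-4 cells by 50%.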"}, "[3]": {"test_system": "Human immunodeficiency virus 1", "experiment": "Selectivity index expressed as the ratio of CC50/EC50 of MT-4 cell lines"}, "CCRF-CEM": {"test_system": "CCRF-CEM", "experiment": "Effective concentration required to inhibit HIV- induced giant cell formation in CEM cells", "assay_type": "functional, cell-based", "settings": "Homo sapiens", "how_it_was_run": "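CEM cells (5×10^5 cells/mL) were infected with HIV-1 at 100 CCID50 per mL of cell suspension and mixed with compound dilutions. Syncytia were scored microscopically after 4 days. EC50 = concentration reducing syncytium number by 50%.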"}}, "data": [{"smiles": "CC(C)(C)[Si](C)(C)OC[C@H]1O[C@@H](n2cnc3c(O)ncnc32)[C@H](O[Si](C)(C)C(C)(C)C)[C@]12OS(=O)(=O)C=C2N", "values": [{"measurement": "EC50", "setting": "[1]", "result": "> 7", "unit": "µM"}, {"measurement": "CC50", "setting": "MT4", "result": 14, "unit": "µM"}, {"measurement": "EC50", "setting": "[2]", "result": 0.158, "unit": "µM"}, {"measurement": "Selectivity index", "setting": "[3]", "result": 89}]}, {"smiles": "CC(C)(C)[Si](C)(C)OC[C@H]1O[C@@H](n2cnc3c(N)ncnc32)[C@H](O[Si](C)(C)C(C)(C)C)[C@]12OS(=O)(=O)C=C2N", "values": [{"measurement": "EC50", "setting": "[1]", "result": "> 14", "unit": "µM"}, {"measurement": "CC50", "setting": "MT4", "result": 13, "unit": "µM"}, {"measurement": "EC50", "setting": "[2]", "result": 0.278, "unit": "µM"}, {"measurement": "Selectivity index", "setting": "[3]", "result": 47}]}, {"smiles": "Cn1cnc2c(ncn2[C@@H]2O[C@H](CO[Si](C)(C)C(C)(C)C)[C@@]3(OS(=O)(=O)C=C3N)[C@H]2O[Si](C)(C)C(C)(C)C)c1=O", "values": [{"measurement": "EC50", "setting": "[1]", "result": "> 150", "unit": "µM"}, {"measurement": "CC50", "setting": "MT4", "result": "> 150", "unit": "µM"}, {"measurement": "EC50", "setting": "CCRF-CEM", "result": 0.101, "unit": "µM"}, {"measurement": "EC50", "setting": "[2]", "result": 0.514, "unit": "µM"}, {"measurement": "Selectivity index", "setting": "[3]", "result": ">292"}]}, {"smiles": "COc1ccc(C(Nc2ncnc3c2ncn3[C@@H]2O[C@H](CO[Si](C)(C)C(C)(C)C)[C@]3(OS(=O)(=O)C=C3N)[C@H]2O[Si](C)(C)C(C)(C)C)(c2ccccc2)c2ccccc2)cc1", "values": [{"measurement": "EC50", "setting": "[1]", "result": "> 100", "unit": "µM"}, {"measurement": "CC50", "setting": "MT4", "result": 191, "unit": "µM"}, {"measurement": "EC50", "setting": "[2]", "result": "> 100", "unit": "µM"}, {"measurement": "Selectivity index", "setting": "[3]", "result": "<1.9"}]}, {"smiles": "CC(C)(C)[Si](C)(C)OC[C@H]1O[C@@H](n2cnc3c(N)ncnc32)[C@H](O[Si](C)(C)C(C)(C)C)[C@@]12OS(=O)(=O)C=C2N", "values": [{"measurement": "EC50", "setting": "[1]", "result": "> 2.7", "unit": "µM"}, {"measurement": "CC50", "setting": "MT4", "result": 7.3, "unit": "µM"}, {"measurement": "EC50", "setting": "[2]", "result": "> 2.7", "unit": "µM"}, {"measurement": "Selectivity index", "setting": "[3]", "result": "<2.7"}]}, {"smiles": "COc1ccc(C(Nc2ncnc3c2ncn3[C@@H]2O[C@H](CO[Si](C)(C)C(C)(C)C)[C@@]3(OS(=O)(=O)C=C3N)[C@H]2O[Si](C)(C)C(C)(C)C)(c2ccccc2)c2ccccc2)cc1", "values": [{"measurement": "EC50", "setting": "[1]", "result": "> 100", "unit": "µM"}, {"measurement": "CC50", "setting": "MT4", "result": 192, "unit": "µM"}, {"measurement": "EC50", "setting": "[2]", "result": "> 100", "unit": "µM"}, {"measurement": "Selectivity index", "setting": "[3]", "result": "<1.9"}]}, {"smiles": "CCn1cnc2ncn([C@@H]3O[C@H](CO[Si](C)(C)C(C)(C)C)[C@@]4(OS(=O)(=O)C=C4N)[C@H]3O[Si](C)(C)C(C)(C)C)c2c1=O", "values": [{"measurement": "EC50", "setting": "[1]", "result": "> 150", "unit": "µM"}, {"measurement": "CC50", "setting": "MT4", "result": "> 150", "unit": "µM"}, {"measurement": "EC50", "setting": "CCRF-CEM", "result": 0.172, "unit": "µM"}, {"measurement": "EC50", "setting": "[2]", "result": 0.604, "unit": "µM"}, {"measurement": "Selectivity index", "setting": "[3]", "result": ">248"}]}, {"smiles": "CC(C)(C)[Si](C)(C)OC[C@H]1O[C@@H](n2c(=O)[nH]c(=O)c3[nH]cnc32)[C@H](O[Si](C)(C)C(C)(C)C)[C@]12OS(=O)(=O)C=C2N", "values": [{"measurement": "EC50", "setting": "[1]", "result": "> 7", "unit": "µM"}, {"measurement": "CC50", "setting": "MT4", "result": 14, "unit": "µM"}, {"measurement": "EC50", "setting": "CCRF-CEM", "result": 2.3, "unit": "µM"}, {"measurement": "EC50", "setting": "[2]", "result": 2.7, "unit": "µM"}, {"measurement": "Selectivity index", "setting": "[3]", "result": 5.2}]}, {"smiles": "CC(C)(C)[Si](C)(C)OC[C@H]1O[C@@H](n2cnc3[nH]c(=O)[nH]c(=O)c32)[C@H](O[Si](C)(C)C(C)(C)C)[C@]12OS(=O)(=O)C=C2N", "values": [{"measurement": "EC50", "setting": "[1]", "result": "> 7", "unit": "µM"}, {"measurement": "CC50", "setting": "MT4", "result": 13, "unit": "µM"}, {"measurement": "EC50", "setting": "CCRF-CEM", "result": 0.126, "unit": "µM"}, {"measurement": "EC50", "setting": "[2]", "result": 0.358, "unit": "µM"}, {"measurement": "Selectivity index", "setting": "[3]", "result": 36}]}, {"smiles": "CC(C)(C)[Si](C)(C)OC[C@H]1O[C@@H](n2cnc3ncn([C@@H]4O[C@H](CO[Si](C)(C)C(C)(C)C)[C@@]5(OS(=O)(=O)C=C5N)[C@H]4O[Si](C)(C)C(C)(C)C)c3c2=O)[C@H](O[Si](C)(C)C(C)(C)C)[C@]12OS(=O)(=O)C=C2N", "values": [{"measurement": "EC50", "setting": "[1]", "result": "> 150", "unit": "µM"}, {"measurement": "CC50", "setting": "MT4", "result": "> 150", "unit": "µM"}, {"measurement": "EC50", "setting": "[2]", "result": "> 150", "unit": "µM"}, {"measurement": "Selectivity index", "setting": "[3]", "result": "<1"}]}, {"smiles": "CC(C)(C)[Si](C)(C)OC[C@H]1O[C@@H](n2cnc3ccccc32)[C@H](O[Si](C)(C)C(C)(C)C)[C@]12OS(=O)(=O)C=C2N", "values": [{"measurement": "EC50", "setting": "[1]", "result": "> 7", "unit": "µM"}, {"measurement": "CC50", "setting": "MT4", "result": 15, "unit": "µM"}, {"measurement": "EC50", "setting": "[2]", "result": 3.1, "unit": "µM"}, {"measurement": "Selectivity index", "setting": "[3]", "result": 4.8}]}, {"smiles": "CC(C)(C)[Si](C)(C)OC[C@H]1O[C@@H](n2cnc3ncnc(O)c32)[C@H](O[Si](C)(C)C(C)(C)C)[C@]12OS(=O)(=O)C=C2N", "values": [{"measurement": "EC50", "setting": "[1]", "result": "> 7", "unit": "µM"}, {"measurement": "CC50", "setting": "MT4", "result": 15, "unit": "µM"}, {"measurement": "EC50", "setting": "[2]", "result": 0.173, "unit": "µM"}, {"measurement": "Selectivity index", "setting": "[3]", "result": 86}]}, {"smiles": "Cn1cnc2ncn([C@@H]3O[C@H](CO[Si](C)(C)C(C)(C)C)[C@@]4(OS(=O)(=O)C=C4N)[C@H]3O[Si](C)(C)C(C)(C)C)c2c1=O", "values": [{"measurement": "EC50", "setting": "[1]", "result": "> 100", "unit": "µM"}, {"measurement": "CC50", "setting": "MT4", "result": 156, "unit": "µM"}, {"measurement": "EC50", "setting": "CCRF-CEM", "result": 0.067, "unit": "µM"}, {"measurement": "EC50", "setting": "[2]", "result": 0.201, "unit": "µM"}, {"measurement": "Selectivity index", "setting": "[3]", "result": 776}]}, {"smiles": "CC(C)(C)[Si](C)(C)OC[C@H]1O[C@@H](n2cnc3cncnc32)[C@H](O[Si](C)(C)C(C)(C)C)[C@]12OS(=O)(=O)C=C2N", "values": [{"measurement": "EC50", "setting": "[1]", "result": "> 7", "unit": "µM"}, {"measurement": "CC50", "setting": "MT4", "result": 13, "unit": "µM"}, {"measurement": "EC50", "setting": "CCRF-CEM", "result": 0.074, "unit": "µM"}, {"measurement": "EC50", "setting": "[2]", "result": 0.177, "unit": "µM"}, {"measurement": "Selectivity index", "setting": "[3]", "result": 73}]}, {"smiles": "CN(C)c1ncnc2c1ncn2[C@@H]1O[C@H](CO[Si](C)(C)C(C)(C)C)[C@@]2(OS(=O)(=O)C=C2N)[C@H]1O[Si](C)(C)C(C)(C)C", "values": [{"measurement": "EC50", "setting": "[1]", "result": "> 30", "unit": "µM"}, {"measurement": "CC50", "setting": "MT4", "result": 15, "unit": "µM"}, {"measurement": "EC50", "setting": "CCRF-CEM", "result": 0.646, "unit": "µM"}, {"measurement": "EC50", "setting": "[2]", "result": 0.389, "unit": "µM"}, {"measurement": "Selectivity index", "setting": "[3]", "result": 39}]}, {"smiles": "CNc1ncnc2c1ncn2[C@@H]1O[C@H](CO[Si](C)(C)C(C)(C)C)[C@@]2(OS(=O)(=O)C=C2N)[C@H]1O[Si](C)(C)C(C)(C)C", "values": [{"measurement": "EC50", "setting": "[1]", "result": "> 7", "unit": "µM"}, {"measurement": "CC50", "setting": "MT4", "result": 14, "unit": "µM"}, {"measurement": "EC50", "setting": "CCRF-CEM", "result": 0.161, "unit": "µM"}, {"measurement": "EC50", "setting": "[2]", "result": 0.146, "unit": "µM"}, {"measurement": "Selectivity index", "setting": "[3]", "result": 96}]}, {"smiles": "COc1ncnc2c1ncn2[C@@H]1O[C@H](CO[Si](C)(C)C(C)(C)C)[C@@]2(OS(=O)(=O)C=C2N)[C@H]1O[Si](C)(C)C(C)(C)C", "values": [{"measurement": "EC50", "setting": "[1]", "result": "> 30", "unit": "µM"}, {"measurement": "CC50", "setting": "MT4", "result": 21, "unit": "µM"}, {"measurement": "EC50", "setting": "CCRF-CEM", "result": 0.469, "unit": "µM"}, {"measurement": "EC50", "setting": "[2]", "result": 0.141, "unit": "µM"}, {"measurement": "Selectivity index", "setting": "[3]", "result": 149}]}]}
